Test results as given in ChEMBL document CHEMBL1149527, “Antiproliferative and apoptosis inducing properties of pyrano[3,2-c]pyridones accessible by a one-step multicomponent synthesis” (Bioorg Med Chem Lett, 2007).
Active and inactive are the calls of the source. The rule behind the calls is not given here.

Tests used:
[1] = system: HeLa; test: Antiproliferative activity against human HeLa cells after 48 hrs by MTT assay relative to control; format: functional, cell-based
In short: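 HeLa cells exposed to compounds for 48 h; viability read as mitochondrial dehydrogenase activity by MTT reduction; IC50 values derived.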

[2] = system: Jurkat; test: Induction of apoptosis in Jurkat cells at 5 uM after 36 hrs by flow cytometry; format: functional
In short: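 Jurkat cells incubated 36 h with agents at 5 μM (DMSO control); apoptosis scored by flow cytometry after annexin-V/propidium iodide staining; two experiments.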

[3] = system: Jurkat; test: Cell cycle arrest in Jurkat cells assessed as accumulation at G0/G1 phase at 5 uM after 15 hrs relative to control; format: functional, Homo sapiens
In short: (§1)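 Jurkat cells treated 15 h (test agents 5 μM, colchicine 25 μM, DMSO vehicle control); DNA stained with Vybrant Orange and analysed by flow cytometry; percent of cells in G0/G1, S and G2/M given as mean ± SD.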

[4] = system: Jurkat; test: Cell cycle arrest in Jurkat cells assessed as accumulation at S phase at 5 uM after 15 hrs relative to control; format: functional, Homo sapiens; in short: as §1
[5] = system: Jurkat; test: Cell cycle arrest in Jurkat cells assessed as accumulation at G2/M phase at 5 uM after 15 hrs relative to control; format: functional, Homo sapiens; in short: as §1
[6] = system: Jurkat; test: Cell cycle arrest in Jurkat cells assessed as accumulation at G0/G1 phase at 25 uM after 15 hrs relative to control; format: functional, Homo sapiens; in short: as §1
[7] = system: Jurkat; test: Cell cycle arrest in Jurkat cells assessed as accumulation at S phase at 25 uM after 15 hrs relative to control; format: functional, Homo sapiens; in short: as §1
[8] = system: Jurkat; test: Cell cycle arrest in Jurkat cells assessed as accumulation at G2/M phase at 25 uM after 15 hrs relative to control; format: functional, Homo sapiens; in short: as §1

Structure (SMILES) | IC50 [1] | Activity [2] | further results
COc1ccc(CCn2c(C)cc3c(c2=O)C(c2cc(OC)c(OC)c(OC)c2)C(C#N)=C(N)O3)cc1OC (stereo not drawn) | 22.7 µM | – | Activity ([2]; Homo sapiens): inactive
Cc1cc2c(c(=O)o1)C(c1cccc(Br)c1)C(C#N)=C(N)O2 (stereo not drawn) | > 100 µM | – | –
COc1cc2c(c(OC)c1OC)-c1ccc(OC)c(=O)cc1[C@@H](NC(C)=O)CC2 [COLCHICINE] | – | – | Activity [6]: 19%; Activity [7]: 23.1%; Activity [8]: 57.9%
Cc1cc2c(c(=O)n1C)C(c1ccc(C(C)C)cc1)C(C#N)=C(N)O2 (stereo not drawn) | > 100 µM | – | Activity ([2]; Homo sapiens): inactive
Cc1cc2c(c(=O)n1C)C(c1cccc(Br)c1)C(C#N)=C(N)O2 (stereo not drawn) | 6.5 µM | 50% | –
Cc1cc2c(c(=O)n1C)C(c1cccc([N+](=O)[O-])c1)C(C#N)=C(N)O2 (stereo not drawn) | 35 µM | – | Activity ([2]; Homo sapiens): inactive
Cc1cc2c(c(=O)n1C)C(c1ccc(F)c(Br)c1)C(C#N)=C(N)O2 (stereo not drawn) | 6.33 µM | 50% | –
Cc1cc2c(c(=O)n1C)C(c1ccc(Cl)c(Cl)c1)C(C#N)=C(N)O2 (stereo not drawn) | 18.3 µM | – | Activity ([2]; Homo sapiens): inactive

Second part, led by results:

IC50 [1] | Structure (SMILES) | Activity [2] | further results
0.58 µM | COc1cc(C2C(C#N)=C(N)Oc3cc(C)n(C)c(=O)c32)cc(Br)c1OC (stereo not drawn) | 50% | Activity [3]: 12%; Activity [4]: 19%; Activity [5]: 68.5%
1.08 µM | CCOc1c(Br)cc(C2C(C#N)=C(N)Oc3cc(C)n(C)c(=O)c32)cc1OC (stereo not drawn) | 50% | –
2.67 µM | COc1cc(C2C(C#N)=C(N)Oc3cc(C)n(C)c(=O)c32)cc(Br)c1O (stereo not drawn) | 50% | –
43.3 µM | COc1cc(C2C(C#N)=C(N)Oc3cc(C)n(C)c(=O)c32)cc(OC)c1OC (stereo not drawn) | – | –
0.33 µM | Cc1cc2c(c(=O)n1C)C(c1ccc(N(C)C)c(Br)c1)C(C#N)=C(N)O2 (stereo not drawn) | 50% | Activity [3]: 14.4%; Activity [4]: 18.1%; Activity [5]: 67.5%
3.5 µM | COc1cc(C2C(C#N)=C(N)Oc3cc(C)n(C)c(=O)c32)cc(Br)c1OC(C)=O (stereo not drawn) | 50% | –
